Results from ChEMBL document CHEMBL3045677, “Sulfonamide-1,2,4-thiadiazole derivatives as antifungal and antibacterial agents: synthesis, biological evaluation, lipophilicity, and conformational studies” (2010).
≈ marks a conversion by molar mass, not a printed value.

Tests used:
Proteus mirabilis [1] = assay: Antibacterial activity against Proteus mirabilis at […] degC measured after 24 hr by microdilution method; type: functional
How it was run: (§1)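 Bacteria suspended in sterile saline at 1.0×10⁵ CFU/ml and added at 1.0×10⁴ CFU per well to LB broth with compound (1 mg/ml) in 96-well plates. Incubated 24 h at […] °C. MIC was the lowest concentration without visible growth under a binocular microscope. OD 655 nm was read against a blank and a positive control.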

Aspergillus fumigatus = assay: Antifungal activity against plant isolate Aspergillus fumigatus at 28 degC measured after 72 hr by microdilution method; type: functional
How it was run: (§2)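 Fungi were kept on malt agar at 4 °C. Spores were washed off with sterile 0.85% saline containing 0.1% Tween 80 and adjusted to about 1.0×10⁵ per well. Compounds were dissolved in DMSO (1 mg/ml stock) and serially diluted in malt broth with inoculum in 96-well plates, 72 h at 28 °C, for MIC. MFC came from subculture into fresh broth for a further 72 h at 28 °C.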

Talaromyces funiculosus = assay: Antifungal activity against Talaromyces funiculosus ATCC 36839 at 28 degC measured after 72 hr by microdilution method; type: functional; conditions: ATCC 36839, 72 h; how it was run: as §2
Listeria monocytogenes [2] = assay: Antibacterial activity against Listeria monocytogenes NCTC 7973 at […] degC measured after 24 hr by microdilution method; type: functional; conditions: NCTC 7973, 24 h; how it was run: as §1
Pseudomonas aeruginosa [3] = assay: Antibacterial activity against Pseudomonas aeruginosa ATCC 27853 at […] degC measured after 72 hr by microdilution method; type: functional; conditions: ATCC 27853, 72 h
How it was run: (§3)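 Bactericidal endpoint: after the 24 h broth microdilution (1.0×10⁴ CFU per well, LB broth, […] °C), wells were serially subcultured into plates of fresh broth and incubated a further 72 h. MBC was the lowest concentration with no visible growth, taken as 99.5% killing of the original inoculum.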

Staphylococcus aureus [4] = assay: Antibacterial activity against Staphylococcus aureus ATCC 6538 at […] degC measured after 72 hr by microdilution method; type: functional; conditions: ATCC 6538, 72 h; how it was run: as §3
Escherichia coli [5] = assay: Antibacterial activity against Escherichia coli ATCC 35210 at […] degC measured after 72 hr by microdilution method; type: functional; conditions: ATCC 35210, 72 h; how it was run: as §3
Escherichia coli [6] = assay: Antibacterial activity against Escherichia coli ATCC 35210 at […] degC measured after 24 hr by microdilution method; type: functional; conditions: ATCC 35210, 24 h; how it was run: as §1
Trichoderma viride = assay: Antifungal activity against Hypocrea rufa IAM 5061 at 28 degC measured after 72 hr by microdilution method; type: functional; conditions: IAM 5061, 72 h; how it was run: as §2
Bacillus cereus [7] = assay: Antibacterial activity against clinical isolate Bacillus cereus at […] degC measured after 72 hr by microdilution method; type: functional; how it was run: as §3
Proteus mirabilis [8] = assay: Antibacterial activity against Proteus mirabilis at […] degC measured after 72 hr by microdilution method; type: functional; how it was run: as §3
Aspergillus niger = assay: Antifungal activity against Aspergillus niger ATCC 6275 at 28 degC measured after 72 hr by microdilution method; type: functional; conditions: ATCC 6275, 72 h; how it was run: as §2
Fulvia fulva = assay: Antifungal activity against Passalora fulva TK5318 at 28 degC measured after 72 hr by microdilution method; type: functional; conditions: TK5318, 72 h; how it was run: as §2
Bacillus cereus [9] = assay: Antibacterial activity against clinical isolate Bacillus cereus at […] degC measured after 24 hr by microdilution method; type: functional; how it was run: as §1
Aspergillus versicolor = assay: Antifungal activity against Aspergillus versicolor ATCC 11730 at 28 degC measured after 72 hr by microdilution method; type: functional; conditions: ATCC 11730, 72 h; how it was run: as §2
Aspergillus flavus = assay: Antifungal activity against Aspergillus flavus ATCC 9643 at 28 degC measured after 72 hr by microdilution method; type: functional; conditions: ATCC 9643, 72 h; how it was run: as §2
Salmonella typhimurium [10] = assay: Antibacterial activity against Salmonella enterica subsp. enterica serovar TyphimuriumATCC 13311 at […] degC measured after 72 hr by microdilution method; type: functional, Salmonella enterica subsp. enterica serovar Typhimurium; conditions: ATCC 13311, 72 h; how it was run: as §3
Listeria monocytogenes [11] = assay: Antibacterial activity against Listeria monocytogenes NCTC 7973 at […] degC measured after 72 hr by microdilution method; type: functional; conditions: NCTC 7973, 72 h; how it was run: as §3
Micrococcus flavus [12] = assay: Antibacterial activity against Micrococcus flavus ATCC 10240 at […] degC measured after 24 hr by microdilution method; type: functional; conditions: ATCC 10240, 24 h; how it was run: as §1
Staphylococcus aureus [13] = assay: Antibacterial activity against Staphylococcus aureus ATCC 6538 at […] degC measured after 24 hr by microdilution method; type: functional; conditions: ATCC 6538, 24 h; how it was run: as §1
Salmonella typhimurium [14] = assay: Antibacterial activity against Salmonella enterica subsp. enterica serovar Typhimurium ATCC 13311 at […] degC measured after 24 hr by microdilution method; type: functional; conditions: ATCC 13311, 24 h; how it was run: as §1
Penicillium ochrochloron = assay: Antifungal activity against Penicillium ochrochloron ATCC 9112 at 28 degC measured after 72 hr by microdilution method; type: functional; conditions: ATCC 9112, 72 h; how it was run: as §2
Micrococcus flavus [15] = assay: Antibacterial activity against Micrococcus flavus ATCC 10240 at […] degC measured after 72 hr by microdilution method; type: functional; conditions: ATCC 10240, 72 h; how it was run: as §3
Pseudomonas aeruginosa [16] = assay: Antibacterial activity against Pseudomonas aeruginosa ATCC 27853 at […] degC measured after 24 hr by microdilution method; type: functional; conditions: ATCC 27853, 24 h; how it was run: as §1

Structure (SMILES) | MIC (Proteus mirabilis [1]) | MFC (Aspergillus fumigatus) | MIC (Aspergillus fumigatus) | MFC (Talaromyces funiculosus) | MIC (Talaromyces funiculosus) | MIC (Listeria monocytogenes [2]) | MBC (Pseudomonas aeruginosa [3]) | MBC (Staphylococcus aureus [4]) | MBC (Escherichia coli [5]) | MIC (Escherichia coli [6]) | MFC (Trichoderma viride) | MIC (Trichoderma viride) | MBC (Bacillus cereus [7]) | MBC (Proteus mirabilis [8]) | MFC (Aspergillus niger) | MIC (Aspergillus niger) | MFC (Fulvia fulva) | MIC (Fulvia fulva) | MIC (Bacillus cereus [9]) | MFC (Aspergillus versicolor) | other results
COc1cc(Cc2nnc(Nc3ccc(C(F)(F)F)cc3)s2)c(S(=O)(=O)N2CCCCC2)cc1OC | 36.8 µM (≈ 20 µg/mL) | 36.8 µM (≈ 20 µg/mL) | 9.2 µM (≈ 4.99 µg/mL) | 18.4 µM (≈ 9.98 µg/mL) | 9.2 µM (≈ 4.99 µg/mL) | 18.4 µM (≈ 9.98 µg/mL) | 18.4 µM (≈ 9.98 µg/mL) | 36.8 µM (≈ 20 µg/mL) | 36.8 µM (≈ 20 µg/mL) | 18.4 µM (≈ 9.98 µg/mL) | 18.4 µM (≈ 9.98 µg/mL) | 9.2 µM (≈ 4.99 µg/mL) | 18.4 µM (≈ 9.98 µg/mL) | 73.6 µM (≈ 39.9 µg/mL) | 36.8 µM (≈ 20 µg/mL) | 18.4 µM (≈ 9.98 µg/mL) | 18.4 µM (≈ 9.98 µg/mL) | 9.2 µM (≈ 4.99 µg/mL) | 9.2 µM (≈ 4.99 µg/mL) | 18.4 µM (≈ 9.98 µg/mL) | MIC (Aspergillus versicolor): 9.2 µM (≈ 4.99 µg/mL); MFC (Aspergillus flavus): 36.8 µM (≈ 20 µg/mL); MIC (Aspergillus flavus): 18.4 µM (≈ 9.98 µg/mL); MBC (Salmonella typhimurium [10]): 18.4 µM (≈ 9.98 µg/mL); MBC (Listeria monocytogenes [11]): 73.6 µM (≈ 39.9 µg/mL); MIC (Micrococcus flavus [12]): 9.2 µM (≈ 4.99 µg/mL); MIC (Staphylococcus aureus [13]): 18.4 µM (≈ 9.98 µg/mL); MIC (Salmonella typhimurium [14]): 9.2 µM (≈ 4.99 µg/mL); MFC (Penicillium ochrochloron): 36.8 µM (≈ 20 µg/mL); MIC (Penicillium ochrochloron): 18.4 µM (≈ 9.98 µg/mL); MBC (Micrococcus flavus [15]): 18.4 µM (≈ 9.98 µg/mL); MIC (Pseudomonas aeruginosa [16]): 9.2 µM (≈ 4.99 µg/mL)
COc1cc(Cc2nnc(Nc3ccc(Cl)cc3)s2)c(S(=O)(=O)N2CCN(C)CC2)cc1OC | 38.2 µM (≈ 20 µg/mL) | 38.2 µM (≈ 20 µg/mL) | 9.6 µM (≈ 5.03 µg/mL) | 38.2 µM (≈ 20 µg/mL) | 19.1 µM (≈ 10 µg/mL) | 19.1 µM (≈ 10 µg/mL) | 76.4 µM (≈ 40 µg/mL) | 76.4 µM (≈ 40 µg/mL) | 76.4 µM (≈ 40 µg/mL) | 19.1 µM (≈ 10 µg/mL) | 19.1 µM (≈ 10 µg/mL) | 9.6 µM (≈ 5.03 µg/mL) | 38.2 µM (≈ 20 µg/mL) | 76.4 µM (≈ 40 µg/mL) | 38.2 µM (≈ 20 µg/mL) | 19.1 µM (≈ 10 µg/mL) | 19.1 µM (≈ 10 µg/mL) | 9.6 µM (≈ 5.03 µg/mL) | 19.1 µM (≈ 10 µg/mL) | 38.2 µM (≈ 20 µg/mL) | MIC (Aspergillus versicolor): 38.2 µM (≈ 20 µg/mL); MFC (Aspergillus flavus): 38.2 µM (≈ 20 µg/mL); MIC (Aspergillus flavus): 19.1 µM (≈ 10 µg/mL); MBC (Salmonella typhimurium [10]): 38.2 µM (≈ 20 µg/mL); MBC (Listeria monocytogenes [11]): 76.4 µM (≈ 40 µg/mL); MIC (Micrococcus flavus [12]): 9.6 µM (≈ 5.03 µg/mL); MIC (Staphylococcus aureus [13]): 38.2 µM (≈ 20 µg/mL); MIC (Salmonella typhimurium [14]): 9.6 µM (≈ 5.03 µg/mL); MFC (Penicillium ochrochloron): 38.2 µM (≈ 20 µg/mL); MIC (Penicillium ochrochloron): 19.1 µM (≈ 10 µg/mL); MBC (Micrococcus flavus [15]): 19.1 µM (≈ 10 µg/mL); MIC (Pseudomonas aeruginosa [16]): 19.1 µM (≈ 10 µg/mL)
COc1cc(Cc2nnc(Nc3ccc(C(F)(F)F)cc3)s2)c(S(=O)(=O)N2CCN(C)CC2)cc1OC | 17.9 µM (≈ 9.98 µg/mL) | 17.9 µM (≈ 9.98 µg/mL) | 8.9 µM (≈ 4.96 µg/mL) | 17.9 µM (≈ 9.98 µg/mL) | 8.9 µM (≈ 4.96 µg/mL) | 17.9 µM (≈ 9.98 µg/mL) | 35.8 µM (≈ 20 µg/mL) | 35.8 µM (≈ 20 µg/mL) | 17.9 µM (≈ 9.98 µg/mL) | 17.9 µM (≈ 9.98 µg/mL) | 17.9 µM (≈ 9.98 µg/mL) | 8.9 µM (≈ 4.96 µg/mL) | 17.9 µM (≈ 9.98 µg/mL) | 35.8 µM (≈ 20 µg/mL) | 35.8 µM (≈ 20 µg/mL) | 17.9 µM (≈ 9.98 µg/mL) | 17.9 µM (≈ 9.98 µg/mL) | 8.9 µM (≈ 4.96 µg/mL) | 17.9 µM (≈ 9.98 µg/mL) | 35.8 µM (≈ 20 µg/mL) | MIC (Aspergillus versicolor): 17.9 µM (≈ 9.98 µg/mL); MFC (Aspergillus flavus): 35.8 µM (≈ 20 µg/mL); MIC (Aspergillus flavus): 17.9 µM (≈ 9.98 µg/mL); MBC (Salmonella typhimurium [10]): 35.8 µM (≈ 20 µg/mL); MBC (Listeria monocytogenes [11]): 35.8 µM (≈ 20 µg/mL); MIC (Micrococcus flavus [12]): 17.9 µM (≈ 9.98 µg/mL); MIC (Staphylococcus aureus [13]): 17.9 µM (≈ 9.98 µg/mL); MIC (Salmonella typhimurium [14]): 17.9 µM (≈ 9.98 µg/mL); MFC (Penicillium ochrochloron): 35.8 µM (≈ 20 µg/mL); MIC (Penicillium ochrochloron): 17.9 µM (≈ 9.98 µg/mL); MBC (Micrococcus flavus [15]): 35.8 µM (≈ 20 µg/mL); MIC (Pseudomonas aeruginosa [16]): 17.9 µM (≈ 9.98 µg/mL)
